Molecules are shown by their SMILES.

Assay type in all cases: functional, organism-based
For assay [1], the species on record is Homo sapiens. The assay is described as follows: Inhibitory activity against endoperoxide (U-46,619 2 uM) induced aggregation in Human Platelets; NI is No Inhibitory activity up to a concentration of 400 uM. Summed up: (§1)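 Washed platelets from drug-free (≥10 days) human volunteers, suspended in modified Tyrode's solution pH 7.4 at 3 × 10^8/mL. Compound preincubated 3 min at 37 °C before agonist addition. Aggregation read turbidometrically (Born method, Mustard modification) in a dual-channel aggregometer. Values mean ± SEM from four to six donors; tested up to 400 μM.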

Assay [2] is filed under the species Homo sapiens. The assay is described as follows: Inhibitory activity against thrombin (0.03 U/mL) induced aggregation in Human Platelets; NI is No Inhibitory activity up to a concentration of 400 uM. Summed up: as §1
The species entered for assay [3] is Homo sapiens. The experiment in a line: Inhibitory activity against phospholipase C (PLC 0.05 U/mL) induced aggregation in Human Platelets. Summed up:
as §1

The species named for assay [4] is Homo sapiens. The assay is described as follows: Inhibitory activity against endoperoxide (U-46,619 2 uM) induced aggregation in Human Platelets. Summed up: as §1
For assay [5], the species on record is Homo sapiens. The assay is described as follows: Inhibitory activity against thrombin (0.03 U/mL) induced aggregation in Human Platelets. The procedure, abridged:
as §1

The term IC50 denotes the point on the concentration scale where inhibition reaches its midpoint. A high value points to lower potency. With `COc1cc(CC2NCCCc3cc4c(cc32)OCO4)cc(OC)c1OC` (configuration not stated), the values for the IC50 entry in the assay listed under Homo sapiens [1], in the assay filed under Homo sapiens [2] and in the assay listed under Homo sapiens [3] were “No inhibition”, “No inhibition” and 3 µM, respectively.
With `COc1cc(C[C@@H]2NCCc3cc(O)c(O)cc32)cc(OC)c1OC` [TRETOQUINOL], the IC50 came out at 11 µM in the assay listed under Homo sapiens [4], 50 µM in the assay listed under Homo sapiens [5] and 50 µM in the assay listed under Homo sapiens [3].
`COc1cc(C[C@H]2NCCc3cc(O)c(O)cc32)cc(OC)c1OC`: the figures for the IC50 in the assay filed under Homo sapiens [4], in the assay filed under Homo sapiens [5] and in the assay listed under Homo sapiens [3] were 0.14 µM, 150 µM and 175 µM, respectively.
`COc1cc(CC2NCCCc3cc(O)c(O)cc32)cc(OC)c1OC` (configuration not stated): the IC50 entry in the assay listed under Homo sapiens [1] was “No inhibition”; in the assay listed under Homo sapiens [2], “No inhibition”; in the assay filed under Homo sapiens [3] it was 30 µM.
